Test results from article PMC3979326 (Science signaling, 2012).
Square brackets hold non-standard residues; d marks the D form. Ends that are not written are not given here. pY = N[C@@H](Cc1ccc(OP(=O)(O)O)cc1)C(=O)O

Assays:
[1] = test system: EGF-dependent activation of Akt (RTK-mediated activation of PI3Kβ); assay: EGF-dependent Akt activation; type: cell-based; details: intact cells, cell line not named; fig. S7B
[2] = test system: PC3 cells (PTEN-null prostate cancer); assay: MTT proliferation, PC3 cells; type: cell-based; details: 30 μM peptides, 200 nM TGX221, means ± SEM of three experiments, Fig. 6A
[3] = test system: Gβγ-mediated activation of Akt via PI3Kβ; assay: Gβγ-mediated Akt activation; type: cell-based; details: for effect on Gβγ-mediated increase in Akt phosphorylation at Thr308: 30 μM peptide, Fig. 5A, fig. S7A; for effect on Gβγ-dependent activation of Akt (need for cell entry): fig. S7C, labeled versus unlabeled peptide
Outline: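 HEK 293 cells were grown in DMEM with 10% FBS and transfected with human p85α, myc-p110β, myc-Akt, with or without FLAG-Gβ1 and HA-Gγ2. After overnight serum starvation, cells received myristoylated peptide (30 µM final, from DMSO stock) or TGX-221 (50 nM) for 30 min before lysis. Anti-myc immunoprecipitates were blotted for Akt and pT308-Akt, and the pAkt:total Akt ratio was quantified.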

[4] = test system: p110β–Gβ-p85α-icSH2–Gγ-C68S fusion heterotrimer; assay: Lipid kinase activity, fusion heterotrimer; type: biochemical, human; details: fig. S3A
[5] = test system: 532KK-DD mutant PI3Kβ; assay: Lipid kinase activity, 532KK-DD mutant PI3Kβ; type: biochemical, human; details: pY (substrate stock 900 nM); compared with wild-type; Fig. 1F, S4A, S4B
Outline: (§1)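 Recombinant PI3Kβ from baculovirus-infected insect cells was assayed on lipid vesicles at 1 mg/ml final (5% PIP2, 20% PS, 45% PE, 15% DOPC, 10% cholesterol, 5% sphingomyelin, by weight). Threefold enzyme stocks were 75 nM in Hepes pH 7.5, MgCl2, EDTA. Threefold substrate stocks carried 900 nM RTK-pY and/or 1.5 µM Gβ1γ2. The read-out was 32P-PIP3 captured on nitrocellulose, washed in 1 M NaCl/1% phosphoric acid.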

[6] = test system: loop-swap mutant PI3Kβ; assay: Lipid kinase activity, loop-swap mutant PI3Kβ; type: biochemical, human; details: pY (substrate stock 900 nM); compared with wild-type; Fig. 1F, S4A, S4B
Outline: as §1

[7] = test system: p110β with p85-i or p85-ic; assay: Activity of p110β with p85 truncation constructs; type: biochemical; details: p85-i (iSH2 only) or p85-ic (iSH2-cSH2); fig. S9
[8] = test system: p110β; details: ref [7]; cited from earlier work
[9] = test system: 532KK-DD mutant PI3Kβ in HEK 293E cells; assay: Gβγ-mediated Akt activation, 532KK-DD mutant PI3Kβ; type: cell-based, human; details: myc-Akt, Western blot, Fig. 2A
Outline: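 HEK 293E cells were transfected with human p85α, mutant myc-p110β and myc-Akt, with or without FLAG-Gβ1 and HA-Gγ2, then serum-starved overnight. After anti-myc immunoprecipitation, pT308-Akt and total Akt were blotted and quantified by densitometry or infrared imaging. The pAkt:total Akt ratio is expressed as percent of basal.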

[10] = test system: wild-type PI3Kβ; assay: Lipid kinase activity, wild-type PI3Kβ from insect cells; type: biochemical, human; details: no pY; Fig. 1F
Outline: as §1

[11] = test system: NIH3T3 cells transfected with plasmid encoding PI3Kβ; assay: Proliferation of PI3Kβ-transfected NIH3T3 cells; type: cell-based; details: fig. S7D
[12] = test system: p110β protein; assay: Abundance of p110β protein in cells; type: cell-based; details: Fig. 5, C and D
[13] = test system: NIH3T3 cells expressing p110β and p85α; assay: Boyden chamber migration, PI3Kβ-expressing NIH3T3 cells; type: cell-based
[14] = test system: PC3 cells; assay: Boyden chamber chemotaxis, PC3 cells; type: cell-based; details: 10% FBS, 20 μM (Fig. 6C legend), three experiments
Outline: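 PC-3 cells (5×10^4) were seeded on inserts with 8.0 µm pores. The upper chamber held serum-free medium with DMSO or myristoylated test peptide. The lower chamber held medium with 10% FBS plus DMSO or peptide.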

[15] = test system: p110β–Rab5 binding; assay: Rab5 pulldown assay; details: GST-Rab5 pulldown; fig. S8, E and F
Outline: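 HEK 293T cells were transfected with wild-type or mutant myc-p110β plus p85α. Lysates were incubated with GTPγS-Rab5 or GST beads, washed, and bound proteins blotted.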

[16] = test system: NIH3T3 cells transfected with 12V-Ras; assay: Soft agar colony formation, oncogenic Ras; type: cell-based; details: Fig. 5E
Outline: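 Transfected NIH 3T3 cells were grown in DMEM with 10% calf serum. Two days after transfection, 2,500 cells/well were plated in 0.3% top agar over 0.6% bottom agar. Myristoylated peptide was present at 30 µM in both gels and the medium. Colonies were counted 3 weeks later.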

[17] = test system: PLC-β; assay: Gβγ-mediated PLC-β activation in cells; type: cell-based; details: COS-7 cells, 30 μM, 30 min before LiCl; [3H]inositol phosphates; fig. S8C
Outline: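 COS-7 cells were transiently transfected with or without Gβγ plasmids. Reactions were stopped with ice-cold 50 mM formic acid and neutralised with 150 mM NH4OH after lysis. [3H]inositol phosphates were isolated on Dowex columns and quantified.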

[18] = test system: PC3 cells co-cultured with macrophages; assay: Collagen invasion assay, macrophage-dependent PC3 invasion; type: cell-based; details: collagen I gel, 24 hours, confocal microscopy; two experiments; Fig. 6D
Outline: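 BAC-1.2F5 macrophages and PC-3 cells were vitally labelled with red and green CellTracker dyes and co-cultured at 2.5:1. After attachment, cells were overlaid with collagen I gel and incubated 24 h with or without test peptide. Invasion into the 3D gel was quantified by laser scanning confocal detection of dye fluorescence.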

[19] = test system: p101–p110γ dimer; assay: Gβγ-dependent activation of class IB PI3K; details: fig. S8A
[20] = test system: adenylyl cyclase 2; assay: Adenylyl cyclase assay, synergistic activation by Gβγ and Gαs; type: biochemical; details: 30 μM; 20 nM each Gαs and Gβγ; Sf9 membranes; 10 min at 30°C; fig. S8B
[21] = test system: NIH3T3 cells transfected with p110β and p85α; assay: Focus formation assay, PI3Kβ-transfected NIH3T3 cells; type: cell-based; details: 30 μM peptide; two weeks; crystal violet; Fig. 5D
Outline: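 NIH 3T3 cells were plated at 2×10^5 cells/well and transfected with myc-p110β and p85α plasmids. Cells were grown two weeks with medium changed every two days, with myristoylated peptide at 30 µM in the medium throughout. Cells were then fixed and stained with crystal violet, and foci were counted per well.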

[22] = test system: LPA-stimulated Akt phosphorylation in NIH3T3 cells; assay: LPA-stimulated Akt activation; type: cell-based; details: 30 μM peptide, 10 nM LPA for 5 min, Western blot, Fig. 5B
[23] = test system: NIH3T3 cells transfected with p110β and p85α (PI3Kβ-dependent transformation); assay: Soft agar colony formation, PI3Kβ-transfected NIH3T3 cells; type: cell-based
[24] = test system: PLCβ3; assay: In vitro Gβγ-mediated activation of PLCβ; type: biochemical; details: PLCβ3 1 nM, 10 min at 30°C, [3H]PIP2; fig. S8D
Outline: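 Reactions used recombinant PLCβ3 with a range of peptide concentrations, with or without 200 nM Gαq and with or without Gβγ. Buffer was 20 mM Hepes pH 7.2, 70 mM KCl, 3 mM EGTA, 10 mM NaF, 20 µM AlCl3, 5 mM MgCl2. Substrate was 33 µM PIP2/333 µM PE with [3H]PIP2, free Ca2+ 200 nM. Reactions were stopped with 10% TCA plus BSA, and supernatant counted by scintillation.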

[25] = test system: p101–p110γ dimer (PI3Kγ); assay: Lipid kinase activity, immunopurified p101–p110γ, Gβγ-stimulated; type: biochemical; details: 1 μM p110β-peptide or QEHA, 10 μM SIGK; 200 nM Gβγ; lipid kinase assay
Outline: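 Peptides were prepared in 20 mM Tris-HCl pH 7.4, 10 mM NaCl: test peptide 1 µM, scrambled 1 µM, SIGK 10 µM, QEHA 1 µM. Each was preincubated with 200 nM recombinant lipidated Gβγ for 30 min on ice, then with lipid vesicles 10 min on ice. Immunopurified PI3Kγ was added for 10 min before the kinase assay. Data are means ± SEM of triplicates, representative of two to three experiments.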

Cc1cc(C(C)Nc2ccccc2)c2nc(N3CCOCC3)cc(=O)n2c1 (stereo not drawn) [TGX221, reference compound]
effect on EGF-dependent activation of Akt [1]: substantial inhibitory effect
effect on PC3 cell proliferation [2]: unaffected
effect on Gβγ-dependent Akt activation (TGX-221) ([3]; HEK 293E cells with p110β, p85α, myc-Akt, Gβ1γ2, TGX-221 50 nM, 30 min, fig. S5A): specifically inhibited

ESDGG[pY]MDMSKDESID[pY]VPMLDMKGDIKYADIE
stimulation of fusion heterotrimer [4]: could be stimulated
activation of mutant PI3Kβ by pY (532KK-DD) [5]: activated to a similar extent
activation of mutant PI3Kβ by pY (loop-swap) [6]: activated to a similar extent

Gβγ: Recombinant human Gβ1, N-terminally hexahistidine-tagged bovine wild-type Gγ2
stimulation of p110β associated with p85-i or p85-ic [7]: stimulates p110β
stimulation of fusion heterotrimer [4]: could be stimulated
pT308-Akt in presence of exogenous Gβγ, wild-type PI3Kβ ([3]; HEK 293E cells, wild-type PI3Kβ, myc-Akt, Western blot, Fig. 2A): marked increase
stimulation of p110β in the absence of p85 [8]: stimulates p110β
Akt activation in presence of exogenous Gβγ, 532KK-DD mutant [9]: complete loss of Akt activation
PI3Kβ activation by Gβγ in the absence of pY [10]: activated PI3Kβ in the absence of pY

KAAEIASSDSANVSSRGGKKFLPV [myristoylated p110β-peptide]
effect on EGF-dependent activation of Akt [1]: no effect
effect on proliferation of PI3Kβ-transfected NIH3T3 cells [11]: neither the myristoylated peptide nor pertussis toxin inhibited the proliferation
effect on abundance of p110β protein [12]: did not reduce the abundance of p110β protein
effect on enhanced migration of PI3Kβ-transfected NIH3T3 cells ([13]; Boyden chamber towards 10% FBS, 24 hours, 30 μM, Fig. 5F): blocked the enhanced migration
effect on PC3 cell proliferation [2]: proliferation was inhibited
effect on Gβγ-mediated increase in Akt phosphorylation at Thr308 ([3]; 30 min, Western blot): completely inhibited
effect on Gβγ-dependent activation of Akt (need for cell entry) ([3]; listed as myristoylated): inhibited Gβγ-dependent activation of Akt
effect on chemotaxis of PC3 cells toward serum [14]: inhibited the chemotaxis
effect on binding of p110β to Rab5 [15]: no effect
effect on cellular transformation by oncogenic Ras [16]: no effect
effect on Gβγ-mediated activation of PLC-β in cells [17]: no effect
effect on macrophage-dependent PC3 cell invasion [18]: blocked
effect on Gβγ-dependent activation of class IB PI3K (p101–p110γ) [19]: no effect
effect on synergistic activation of adenylyl cyclase by Gβγ and Gαs [20]: no effect
effect on PI3Kβ-dependent transformation, focus formation [21]: inhibited
effect on LPA-stimulated increase in Akt phosphorylation at Thr308 [22]: completely inhibited
effect on PI3Kβ-dependent transformation, soft agar colony formation ([23]; 30 μM peptide in gels and media, colonies counted after 3 weeks, Fig. 5C): inhibited

KAAEIASSDSANVSSRGGKKFLPV [p110β-peptide]
effect on Gβγ-mediated activation of PLC-β in vitro [24]: no effect
effect on Gβγ-dependent activation of Akt (need for cell entry) ([3]; listed as unlabeled peptide): no such effect
effect on Gβγ-mediated activation of p101–p110γ dimers [25]: no effect on Gβγ-mediated activation of p101–p110γ dimers

NGAEKVGSADSKSIAFVSLKARSP [myristoylated scrambled peptide, reference compound]
effect on PC3 cell proliferation [2]: unaffected
effect on Gβγ-mediated increase in Akt phosphorylation at Thr308 ([3]; 30 min, Western blot): minimal effects
effect on PI3Kβ-dependent transformation, focus formation [21]: but not the myristoylated scrambled peptide, inhibited
effect on LPA-stimulated increase in Akt phosphorylation at Thr308 [22]: minimal effects

QEHAQEPERQYMHIGTMVEFAYALVGK
effect on Gβγ-mediated activation of p101–p110γ dimers [25]: inhibited

SIGKAFKILGYPDYD
effect on Gβγ-mediated activation of p101–p110γ dimers [25]: inhibited

pertussis toxin [reference compound]
effect on proliferation of PI3Kβ-transfected NIH3T3 cells [11]: neither the myristoylated peptide nor pertussis toxin inhibited the proliferation
effect on wild-type p110β-enhanced migration ([13]; pertussis toxin, fig. S6, B and C): inhibited
effect on PC3 cell proliferation [2]: proliferation was inhibited
effect on wild-type p110β-enhanced transformation ([23]; pertussis toxin, NIH3T3 cells, fig. S6, B and C): inhibited
